Data reported in ChEMBL document CHEMBL5046221, “Identification of Pyrimidine-Based Lead Compounds for Understudied Kinases Implicated in Driving Neurodegeneration” (J Med Chem, 2022).

Legend:
[1] = Kinetic solubility of compound in PBS at pH 7.4 incubated for 24 hrs by chemiluminscent nitrogen detection method; format: physicochemical; conditions: buffer, pH 7.4, 24 h
How it was run: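 Filtrates were quantified by total chemiluminescent nitrogen determination against a calibration curve, with correction for background nitrogen from DMSO and medium.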

[2] = target: T1, Serine/threonine-protein kinase TBK1 (Homo sapiens, UniProt Q9UHD2); assay: Displacement of tracer K5 from NLuc fused TBK1 (unknown origin) expressed in HEK293 cells by NanoBRET assay; format: cell-based
T1 sequence (Q9UHD2 whole entry): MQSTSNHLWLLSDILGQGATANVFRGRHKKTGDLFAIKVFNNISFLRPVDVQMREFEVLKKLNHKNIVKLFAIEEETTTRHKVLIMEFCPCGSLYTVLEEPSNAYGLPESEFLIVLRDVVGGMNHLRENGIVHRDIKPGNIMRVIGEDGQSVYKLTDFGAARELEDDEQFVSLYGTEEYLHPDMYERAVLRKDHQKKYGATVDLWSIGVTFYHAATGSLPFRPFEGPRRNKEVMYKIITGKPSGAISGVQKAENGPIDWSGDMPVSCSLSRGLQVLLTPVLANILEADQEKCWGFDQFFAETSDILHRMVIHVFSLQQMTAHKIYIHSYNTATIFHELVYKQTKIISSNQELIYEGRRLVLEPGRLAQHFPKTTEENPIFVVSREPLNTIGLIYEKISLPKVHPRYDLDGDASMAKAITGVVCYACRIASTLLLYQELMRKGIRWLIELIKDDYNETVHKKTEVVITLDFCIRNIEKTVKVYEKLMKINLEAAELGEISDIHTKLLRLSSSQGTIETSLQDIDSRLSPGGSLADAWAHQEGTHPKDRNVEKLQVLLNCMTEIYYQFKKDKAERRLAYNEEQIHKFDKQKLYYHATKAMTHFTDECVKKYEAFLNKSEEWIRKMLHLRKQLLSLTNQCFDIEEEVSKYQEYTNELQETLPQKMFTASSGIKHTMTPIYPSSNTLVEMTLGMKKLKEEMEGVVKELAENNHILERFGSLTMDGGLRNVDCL
How it was run: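 HEK293 cells grown in DMEM with 10% FBS at 37 °C, 5% CO2. NanoBRET assay run in dose–response per manufacturer's protocol with tracer K-5 at 0.5 μM. SEM calculated for assays run more than once.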

[3] = target: T2, Serine/threonine-protein kinase 17B (Homo sapiens) (UniProt O94768); assay: Inhibition of full length recombinant human DRAK2 using KKRPQRRYSNVF as substrate at 1 uM incubated for 120 mins in presence of [gamma-33P-ATP] by radiometric scintillation assay relative to control
T2 sequence (whole entry): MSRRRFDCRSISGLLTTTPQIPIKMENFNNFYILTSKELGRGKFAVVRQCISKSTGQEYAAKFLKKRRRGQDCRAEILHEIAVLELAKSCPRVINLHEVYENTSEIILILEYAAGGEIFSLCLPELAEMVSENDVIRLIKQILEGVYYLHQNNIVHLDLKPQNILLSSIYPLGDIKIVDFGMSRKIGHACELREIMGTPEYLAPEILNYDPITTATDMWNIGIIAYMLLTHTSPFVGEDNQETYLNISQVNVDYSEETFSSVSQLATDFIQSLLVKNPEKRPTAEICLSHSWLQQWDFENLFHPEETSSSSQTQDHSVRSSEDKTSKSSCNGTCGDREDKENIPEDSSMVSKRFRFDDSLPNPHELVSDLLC
How it was run: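 Eurofins radiometric kinase assay with ATP at Km for each kinase. Compound was tested at a single 1 μM concentration in duplicate, and the result is reported as percent of control.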

[4] = target: MAP/microtubule affinity-regulating kinase 3 (Homo sapiens, UniProt P27448); assay: Displacement of tracer K9 from NLuc fused MARK3 (unknown origin) expressed in HEK293 cells by NanoBRET assay; format: cell-based
Sequence of MAP/microtubule affinity-regulating kinase 3 (P27448 whole entry, the tested form may be a part): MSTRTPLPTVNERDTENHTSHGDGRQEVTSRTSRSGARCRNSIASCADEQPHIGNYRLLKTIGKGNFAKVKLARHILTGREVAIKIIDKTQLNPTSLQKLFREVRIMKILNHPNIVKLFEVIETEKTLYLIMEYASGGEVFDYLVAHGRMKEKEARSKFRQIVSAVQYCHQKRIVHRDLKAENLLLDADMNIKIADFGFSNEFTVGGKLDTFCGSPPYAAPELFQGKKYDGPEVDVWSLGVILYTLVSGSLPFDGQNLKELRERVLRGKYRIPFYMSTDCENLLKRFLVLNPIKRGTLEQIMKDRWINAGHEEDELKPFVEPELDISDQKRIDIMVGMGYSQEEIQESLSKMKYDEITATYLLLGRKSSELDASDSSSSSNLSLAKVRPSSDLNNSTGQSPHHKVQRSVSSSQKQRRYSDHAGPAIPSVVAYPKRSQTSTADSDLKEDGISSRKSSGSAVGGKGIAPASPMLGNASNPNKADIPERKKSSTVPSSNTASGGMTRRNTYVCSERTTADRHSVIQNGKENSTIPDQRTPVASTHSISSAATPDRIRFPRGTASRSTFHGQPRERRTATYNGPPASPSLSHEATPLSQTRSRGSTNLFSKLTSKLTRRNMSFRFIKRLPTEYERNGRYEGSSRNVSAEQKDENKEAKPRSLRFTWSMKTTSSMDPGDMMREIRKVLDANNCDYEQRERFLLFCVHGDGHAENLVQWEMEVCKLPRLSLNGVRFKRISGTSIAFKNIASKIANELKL

[5] = target: T3, Leucine-rich repeat serine/threonine-protein kinase 2 (Homo sapiens, UniProt Q5S007); assay: Inhibition of NanoLuc-fused LRRK2 (unknown origin) expressed in HEK293 cells incubated for 2 hrs by NanoBRET assay; format: cell-based
T3 sequence (Q5S007 whole entry, the tested form may be a part): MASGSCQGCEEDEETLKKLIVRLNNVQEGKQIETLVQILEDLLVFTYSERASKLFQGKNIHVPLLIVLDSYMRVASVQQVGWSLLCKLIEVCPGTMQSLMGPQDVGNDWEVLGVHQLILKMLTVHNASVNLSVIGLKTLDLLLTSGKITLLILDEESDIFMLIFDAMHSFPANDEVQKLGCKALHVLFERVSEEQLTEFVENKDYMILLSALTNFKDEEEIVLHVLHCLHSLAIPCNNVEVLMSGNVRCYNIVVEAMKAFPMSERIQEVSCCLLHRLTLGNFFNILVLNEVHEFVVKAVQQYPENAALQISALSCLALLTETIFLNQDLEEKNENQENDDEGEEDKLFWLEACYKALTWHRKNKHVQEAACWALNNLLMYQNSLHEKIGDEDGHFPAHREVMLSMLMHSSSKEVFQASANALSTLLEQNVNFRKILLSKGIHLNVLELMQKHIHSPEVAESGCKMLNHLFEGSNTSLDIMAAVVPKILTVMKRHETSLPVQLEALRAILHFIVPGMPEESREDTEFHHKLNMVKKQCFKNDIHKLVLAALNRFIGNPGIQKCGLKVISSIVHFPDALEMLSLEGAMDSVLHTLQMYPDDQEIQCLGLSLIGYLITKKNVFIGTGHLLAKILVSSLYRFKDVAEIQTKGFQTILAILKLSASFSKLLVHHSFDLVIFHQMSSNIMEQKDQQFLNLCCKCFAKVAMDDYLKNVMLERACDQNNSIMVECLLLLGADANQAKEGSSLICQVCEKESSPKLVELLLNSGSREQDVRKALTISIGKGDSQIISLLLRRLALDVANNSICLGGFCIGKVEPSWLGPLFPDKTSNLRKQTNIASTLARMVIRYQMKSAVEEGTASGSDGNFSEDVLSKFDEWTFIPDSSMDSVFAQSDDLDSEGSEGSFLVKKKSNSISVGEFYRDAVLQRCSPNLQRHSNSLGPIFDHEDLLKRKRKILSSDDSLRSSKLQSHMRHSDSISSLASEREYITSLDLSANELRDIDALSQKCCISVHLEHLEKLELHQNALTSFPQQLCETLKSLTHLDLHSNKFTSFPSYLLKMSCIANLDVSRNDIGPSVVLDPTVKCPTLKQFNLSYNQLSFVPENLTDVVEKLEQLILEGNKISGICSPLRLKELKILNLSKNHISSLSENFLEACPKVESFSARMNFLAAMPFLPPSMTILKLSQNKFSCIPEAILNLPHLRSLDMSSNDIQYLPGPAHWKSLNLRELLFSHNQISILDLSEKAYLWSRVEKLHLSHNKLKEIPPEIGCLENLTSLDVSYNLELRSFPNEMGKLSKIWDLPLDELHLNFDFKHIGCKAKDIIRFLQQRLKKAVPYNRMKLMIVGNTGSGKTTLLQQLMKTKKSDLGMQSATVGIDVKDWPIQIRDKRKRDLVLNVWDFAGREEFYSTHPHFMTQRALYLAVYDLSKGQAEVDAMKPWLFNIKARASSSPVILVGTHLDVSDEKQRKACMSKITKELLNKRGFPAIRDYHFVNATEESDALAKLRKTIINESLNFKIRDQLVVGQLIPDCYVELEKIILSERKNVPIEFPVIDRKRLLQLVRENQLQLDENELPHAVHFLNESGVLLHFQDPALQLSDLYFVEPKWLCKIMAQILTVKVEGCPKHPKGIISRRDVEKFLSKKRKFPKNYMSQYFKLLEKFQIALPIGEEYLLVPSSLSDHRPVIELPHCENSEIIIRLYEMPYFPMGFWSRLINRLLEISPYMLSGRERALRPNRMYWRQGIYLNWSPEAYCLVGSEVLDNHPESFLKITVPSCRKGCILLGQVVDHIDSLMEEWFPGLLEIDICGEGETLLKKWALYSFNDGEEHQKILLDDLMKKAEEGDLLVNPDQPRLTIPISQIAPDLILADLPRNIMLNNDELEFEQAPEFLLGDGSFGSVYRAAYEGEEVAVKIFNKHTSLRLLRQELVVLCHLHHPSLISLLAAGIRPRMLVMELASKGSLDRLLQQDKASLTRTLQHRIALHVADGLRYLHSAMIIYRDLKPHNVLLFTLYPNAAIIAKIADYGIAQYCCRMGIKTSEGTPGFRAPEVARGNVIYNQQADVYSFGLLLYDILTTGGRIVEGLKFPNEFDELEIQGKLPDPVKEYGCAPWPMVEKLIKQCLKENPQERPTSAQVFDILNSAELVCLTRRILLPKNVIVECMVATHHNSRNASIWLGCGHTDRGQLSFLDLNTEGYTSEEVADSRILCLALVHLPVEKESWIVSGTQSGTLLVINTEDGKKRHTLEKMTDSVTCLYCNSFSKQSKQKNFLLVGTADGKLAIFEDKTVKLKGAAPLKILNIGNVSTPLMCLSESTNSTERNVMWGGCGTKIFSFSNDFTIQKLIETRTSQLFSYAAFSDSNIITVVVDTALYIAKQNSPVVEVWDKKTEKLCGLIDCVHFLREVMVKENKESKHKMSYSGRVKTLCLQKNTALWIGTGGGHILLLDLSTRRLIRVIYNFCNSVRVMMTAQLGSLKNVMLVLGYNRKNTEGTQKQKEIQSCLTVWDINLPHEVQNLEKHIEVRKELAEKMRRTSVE
How it was run: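 Cellular target engagement by NanoBRET in dose–response, done in singlicate by Carna Biosciences following the manufacturer's protocol. Compounds tested at concentrations up to 10 μM.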

[6] = target: T4, Serine/threonine-protein kinase 17A (Homo sapiens, UniProt Q9UEE5); assay: Displacement of tracer K9 from NLuc fused DRAK1 (unknown origin) expressed in HEK293 cells by NanoBRET assay; format: cell-based
T4 sequence (Q9UEE5 whole entry): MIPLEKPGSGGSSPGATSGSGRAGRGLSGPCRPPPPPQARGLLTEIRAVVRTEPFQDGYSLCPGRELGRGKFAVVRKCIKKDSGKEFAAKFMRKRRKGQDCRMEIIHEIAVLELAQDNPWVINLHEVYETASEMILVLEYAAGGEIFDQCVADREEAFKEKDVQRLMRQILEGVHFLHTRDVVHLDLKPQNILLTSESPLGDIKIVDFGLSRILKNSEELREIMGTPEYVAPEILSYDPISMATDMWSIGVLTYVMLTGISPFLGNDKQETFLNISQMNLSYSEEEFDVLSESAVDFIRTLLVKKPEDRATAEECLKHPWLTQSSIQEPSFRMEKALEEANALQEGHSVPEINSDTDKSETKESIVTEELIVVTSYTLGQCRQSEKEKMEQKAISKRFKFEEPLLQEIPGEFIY

[7] = target: T3, Leucine-rich repeat serine/threonine-protein kinase 2; assay: Inhibition of recombinant human LRRK2 (970 to end residues) using RLGRDKYKTLRQIRQ as substrate incubated for 40 mins in presence of [gamma-33P-ATP] by radiometric scintillation assay
How it was run: (§1)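 Eurofins radiometric kinase assay run at ATP equal to Km for each kinase. 9-point dose–response in duplicate gives the IC50.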

[8] = target: T5, MAP/microtubule affinity-regulating kinase 4 (Homo sapiens, UniProt Q96L34); assay: Displacement of tracer K5 from NLuc fused MARK4 (unknown origin) expressed in HEK293 cells by NanoBRET assay; format: cell-based
T5 sequence (Q96L34 whole entry): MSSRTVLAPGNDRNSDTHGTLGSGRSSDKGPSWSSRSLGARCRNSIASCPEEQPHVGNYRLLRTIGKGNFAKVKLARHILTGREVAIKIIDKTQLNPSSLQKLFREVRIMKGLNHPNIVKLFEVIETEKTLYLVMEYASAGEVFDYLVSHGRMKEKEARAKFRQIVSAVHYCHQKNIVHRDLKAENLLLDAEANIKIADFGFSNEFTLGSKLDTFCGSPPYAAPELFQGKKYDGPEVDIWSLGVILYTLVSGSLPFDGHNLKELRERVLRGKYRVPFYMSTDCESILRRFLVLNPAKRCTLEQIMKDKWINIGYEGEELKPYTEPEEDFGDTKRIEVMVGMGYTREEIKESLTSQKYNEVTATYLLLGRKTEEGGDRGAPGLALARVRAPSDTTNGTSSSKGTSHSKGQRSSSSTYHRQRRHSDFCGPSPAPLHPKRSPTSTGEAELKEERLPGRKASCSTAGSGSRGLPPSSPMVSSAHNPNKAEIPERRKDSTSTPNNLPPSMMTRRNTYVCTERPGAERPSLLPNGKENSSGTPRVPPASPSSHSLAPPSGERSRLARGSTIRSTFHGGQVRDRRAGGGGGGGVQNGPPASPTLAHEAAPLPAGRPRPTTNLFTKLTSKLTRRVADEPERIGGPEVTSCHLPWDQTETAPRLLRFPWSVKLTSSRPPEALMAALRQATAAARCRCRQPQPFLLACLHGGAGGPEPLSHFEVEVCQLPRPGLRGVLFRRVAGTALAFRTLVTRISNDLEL

[9] = target: Myosin light chain kinase 2, skeletal/cardiac muscle (Homo sapiens, UniProt Q9H1R3); assay: Inhibition of full length recombinant human MYLK2 using KKLNRTLSFAEPG as substrate incubated for 40 mins in presence of [gamma-33P-ATP] by radiometric scintillation assay
Sequence of Myosin light chain kinase 2, skeletal/cardiac muscle (Q9H1R3 whole entry): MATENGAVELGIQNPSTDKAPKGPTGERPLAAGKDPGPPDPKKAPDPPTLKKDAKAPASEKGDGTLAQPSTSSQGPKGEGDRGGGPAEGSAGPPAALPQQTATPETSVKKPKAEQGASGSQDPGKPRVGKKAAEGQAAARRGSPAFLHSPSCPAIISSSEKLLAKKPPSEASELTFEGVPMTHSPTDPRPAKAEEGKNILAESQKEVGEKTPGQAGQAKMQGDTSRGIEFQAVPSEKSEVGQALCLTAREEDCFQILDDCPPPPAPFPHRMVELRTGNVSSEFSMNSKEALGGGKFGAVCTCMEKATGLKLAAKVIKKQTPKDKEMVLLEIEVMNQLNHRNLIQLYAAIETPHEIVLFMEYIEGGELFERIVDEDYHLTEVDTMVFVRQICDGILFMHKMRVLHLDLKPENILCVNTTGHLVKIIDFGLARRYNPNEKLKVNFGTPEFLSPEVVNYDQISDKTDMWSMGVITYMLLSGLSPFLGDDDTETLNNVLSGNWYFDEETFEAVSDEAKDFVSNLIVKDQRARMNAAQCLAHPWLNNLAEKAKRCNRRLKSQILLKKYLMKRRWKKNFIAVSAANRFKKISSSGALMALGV
How it was run: (§2)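 Eurofins radiometric enzymatic assay with ATP at Km for each kinase. IC50 was derived from a 9-point dose–response curve run in duplicate.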

[10] = Effective permeability in PBS at 7.4 incubated for 5 hrs by PAMPA analysis; format: ADME; conditions: pH 7.4, 5 h
How it was run: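 PAMPA: DMSO stocks were diluted in PBS pH 7.4 and placed in the donor compartment, with PBS pH 7.4 in the acceptor, for 5 h. Both compartments were quantified by CLND against a calibration curve, with background nitrogen correction. Effective permeability was calculated from donor and acceptor concentrations using measured rather than assumed solubility.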

[11] = target: Serine/threonine-protein kinase NIM1 (Homo sapiens, UniProt Q8IY84); assay: Inhibition of full length recombinant human NIM1 using KKKVSRSGLYRSPSMPENLNRPR as substrate incubated for 40 mins in presence of [gamma-33P-ATP] by radiometric scintillation assay; how it was run: as §2
[12] = target: Serine/threonine-protein kinase 32B (Homo sapiens, UniProt Q9NY57); assay: Inhibition of full length recombinant human YANK2 using casein as substrate incubated for 120 mins in presence of [gamma-33P-ATP] by radiometric scintillation assay; how it was run: as §2
Sequence of Serine/threonine-protein kinase 32B (Q9NY57 whole entry): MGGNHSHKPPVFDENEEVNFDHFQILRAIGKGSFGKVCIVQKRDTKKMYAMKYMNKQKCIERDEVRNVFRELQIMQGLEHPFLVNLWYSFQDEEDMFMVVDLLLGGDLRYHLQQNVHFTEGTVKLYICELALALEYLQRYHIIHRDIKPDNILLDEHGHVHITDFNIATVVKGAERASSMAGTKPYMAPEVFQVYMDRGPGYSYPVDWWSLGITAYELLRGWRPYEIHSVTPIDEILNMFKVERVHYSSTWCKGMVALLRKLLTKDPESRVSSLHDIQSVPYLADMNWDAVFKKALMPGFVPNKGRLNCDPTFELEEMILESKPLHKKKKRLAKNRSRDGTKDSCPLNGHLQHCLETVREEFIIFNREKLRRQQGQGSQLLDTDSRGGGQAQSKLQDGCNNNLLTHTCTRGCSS

[13] = target: MAP kinase-interacting serine/threonine-protein kinase 2 (Homo sapiens, UniProt Q9HBH9); assay: Inhibition of full length recombinant human MKNK2 using myelin basic protein as substrate incubated for 40 mins in presence of [gamma-33P-ATP] by radiometric scintillation assay; how it was run: as §1
Sequence of MAP kinase-interacting serine/threonine-protein kinase 2 (Q9HBH9 whole entry): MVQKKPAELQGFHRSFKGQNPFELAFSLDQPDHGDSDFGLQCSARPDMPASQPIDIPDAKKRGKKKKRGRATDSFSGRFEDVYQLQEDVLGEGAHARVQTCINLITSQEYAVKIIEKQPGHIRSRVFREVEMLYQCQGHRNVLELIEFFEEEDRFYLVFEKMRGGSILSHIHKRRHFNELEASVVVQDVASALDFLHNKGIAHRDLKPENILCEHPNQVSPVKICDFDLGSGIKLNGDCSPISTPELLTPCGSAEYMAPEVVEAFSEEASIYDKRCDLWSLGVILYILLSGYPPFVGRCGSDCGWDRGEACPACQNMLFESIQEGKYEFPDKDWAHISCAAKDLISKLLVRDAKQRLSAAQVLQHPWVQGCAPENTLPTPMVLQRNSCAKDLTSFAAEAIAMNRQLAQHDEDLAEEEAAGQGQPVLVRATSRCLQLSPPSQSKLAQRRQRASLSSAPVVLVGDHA

Cc1nn(CC(F)(F)F)cc1Nc1ncc(C2CC2)c(NCCc2c[nH]cn2)n1
Kinetic_solubility [1]: 171 µM
IC50 [2]: > 10 µM
% control [3]: 59%
IC50 [4]: > 10 µM
IC50 [5]: > 10 µM
IC50 [6]: > 10 µM
IC50 [7]: 0.089 µM
IC50 [8]: > 10 µM
IC50 [9]: 1.12 µM
Peff [10]: 3.89 10^-7 cm/s
IC50 [11]: 4.4 µM

Cc1nn(CC(F)(F)F)cc1Nc1nccc(NCCCNC(=O)C2CCC2)n1
IC50 [12]: > 10 µM
Kinetic_solubility [1]: 174.6 µM
IC50 [13]: 2.87 µM
IC50 [2]: > 10 µM
% control [3]: 60%
IC50 [4]: > 10 µM
IC50 [6]: > 10 µM
IC50 [8]: > 10 µM
Peff [10]: 2.39 10^-6 cm/s
